Results: PMC8713577 (ACS infectious diseases, 2021)
Values after ≈ are worked out from the molar mass of the structure shown. Read-outs that look alike come from different tables or passages of the source.

How the values were obtained:
S. aureus ATCC 29213 [1] = assay: MIC, CLSI broth microdilution; assay type: cell-based, Staphylococcus aureus; settings: for MIC fold worse than FA: S. aureus ATCC 29213; for antibacterial activity relative to FA: S. aureus ATCC 29213, MIC
Method in brief: (§1)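 Broth microdilution followed CLSI, in cation-adjusted Mueller-Hinton broth in round-bottom wells, run in biological triplicate. Reference strains came from ATCC.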

[2] = mouse, in vivo
S. aureus (FA-32X-B) = assay: Neutropenic thigh infection burden study, FA-resistant strain; assay type: in vivo, CD-1 mice; settings: 50 mg/kg IP at 1, 2, 3 h postinfection, 8 h postinfection
[3] = test system: six clinical isolates of E. faecium (VRE); assay: MIC against clinical isolates of E. faecium; assay type: cell-based, Enterococcus faecium; settings: for activity against VRE clinical isolates: E. faecium clinical isolates with high levels of vancomycin resistance
[4] = test system: human foreskin fibroblast-1 cells (HFF-1); assay: Cell viability, Alamar Blue, 72 h; assay type: cell-based
Method in brief: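 HFF-1 fibroblasts were grown in DMEM with 15% fetal bovine serum, 100 μg/mL penicillin and 100 μg/mL streptomycin at 37 °C under 5% CO2. Cells were harvested, seeded and left to adhere. They were exposed to compounds in DMSO (1% final) for 72 h, and viability was then read by Alamar Blue. Raptinal (20 μM) served as the dead control.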

[5] = human, in vivo; cited from earlier work
[6] = test system: clinical isolates of S. aureus / staphylococci resistant to FA; settings: cited from earlier work
[7] = test system: 29 clinical isolates of S. aureus; assay: MIC against multidrug-resistant clinical isolates of S. aureus; assay type: cell-based, Staphylococcus aureus; settings: 29 multidrug-resistant clinical isolates
[8] = test system: S. aureus strains in the United States; settings: analysis conducted in 2011; cited from earlier work
E. faecium ATCC 19434 = assay: MIC against sensitive E. faecium; assay type: cell-based, Enterococcus faecium
Method in brief: as §1

[9] = Mouse maximum tolerated dose / tolerability
S. aureus ATCC BAA-1721 = assay: MIC against S. aureus strain harboring the fusC gene; assay type: cell-based, Staphylococcus aureus; settings: S. aureus ATCC BAA-1721, fusC gene
S. aureus ATCC 29213 [10] = assay: Resistance frequency, large inoculum method; assay type: cell-based, Staphylococcus aureus; settings: 2, 4, 8, 16, 32X the MIC
[11] = test system: strains of S. aureus ATCC 29213 resistant to FA-CP; assay: MIC against FA-CP-resistant mutant strains; assay type: cell-based, Staphylococcus aureus
[12] = test system: FA-resistant strains of S. aureus ATCC 29213; assay type: cell-based, Staphylococcus aureus
S. aureus = assay: MIC shift in 50% human serum; assay type: cell-based, Staphylococcus aureus
Method in brief: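 The CLSI broth microdilution MIC in cation-adjusted Mueller-Hinton broth was repeated against S. aureus with 50% human serum (ultrafiltrate, 30K Dalton membrane-filtered, unspecified gender) in the medium. Testing was in biological triplicate.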

SMILES: CC(=O)OC1CC2(C)C(CC(O)C3C4(C)CCC(=O)C(C)C4CCC32C)C1=C(CCC=C(C)C)C(=O)O (stereo not shown) [compound 5]
- MIC fold worse than FA (S. aureus ATCC 29213 [1]): 4–8 fold

SMILES: CC(=O)OC1CC2(C)C(CC(O)C3C4(C)CCC(O)C(C)C4CCC32C)C1C(CCCC(C)C)C(=O)O (stereo not shown) [compound 28]
- antibacterial activity relative to FA (S. aureus ATCC 29213 [1]): modest decreases in potency relative to FA

SMILES: CC(=O)O[C@H]1C[C@@]2(C)[C@@H](C[C@@H](O)[C@H]3[C@@]4(C)CC[C@@H](O)[C@@H](C)[C@@H]4CC[C@@]32C)/C1=C(\CCC=C(C)C)C(=O)O [sodium fusidate]
- tolerability in mice, single dose ([2]; ip, 50 mg/kg): well tolerated

SMILES: CC(=O)O[C@H]1C[C@@]2(C)[C@@H](C[C@@H](O)[C@H]3[C@@]4(C)CC[C@@H](O)[C@@H](C)[C@@H]4CC[C@@]32C)/C1=C(\CCC=C(C)C)C(=O)O [FA, Fusidic acid, reference compound]
- bacterial burden in thigh (S. aureus (FA-32X-B)): no efficacy
- activity against VRE clinical isolates [3]: retained potent activity
- IC50 ([4]; Homo sapiens, HFF-1, 72 h): > 50 µM
- Cmax [5]: greater than 130 μg/mL
- half-life [5]: 10 to 14 h
- tolerability in mice, multiple doses [2]: well tolerated
- increase in MIC upon resistance ([6]; L461K mutation): > 2048 fold
- MIC ([6]; S. aureus clinical strains with EF-G L461K mutation): > 256 µg/mL
- MIC ([6]; five S. aureus clinical isolates with EF-G V90I, H457Q, L461K, A655V): > 256 µg/mL
- MIC range ([6]; staphylococcal clinical isolates that carry the fusC gene): 2 to 64 µg/mL
- MIC range ([6]; strains that possess the fusB gene): 4 to 1024 µg/mL
- MIC (S. aureus ATCC 29213 [1]; Staphylococcus aureus, ATCC29213): 0.125 µg/mL (≈ 0.242 µM)
- activity against clinical isolates of S. aureus [7]: no cross-resistance with vancomycin and retained potent activity
- S. aureus strains susceptible to FA [8]: 99.7%
- MIC (E. faecium ATCC 19434; Enterococcus faecium, ATCC19434): 2 µg/mL (≈ 3.87 µM)

SMILES: CC(=O)OC1CC2(C)C(CC(O)C3C4(C)CCC(O)C(C)C4CCC32C)C1=C(CCC=C1CCCC1)C(=O)O (stereo not shown) [FA-CP]
- bacterial burden in thigh (S. aureus (FA-32X-B)): reductions in bacterial burden
- tolerability in mice, multiple doses ([9]; 50 mg/kg, intraperitoneal injection, once-a-day for 4 days): well tolerated
- tolerability in mice, single dose ([9]; single dose of 50 mg/kg, IP): well tolerated
- MIC (S. aureus ATCC BAA-1721): 8 µg/mL (≈ 14.7 µM)
- activity against VRE clinical isolates [3]: retained potent activity
- resistance frequency relative to FA (S. aureus ATCC 29213 [10]): modest improvement in resistance frequency at 2 and 32X the MIC
- fold increase in MIC from wild-type (WT) S. aureus ([11]; highest MIC of colonies generated from FA-CP): 512 fold
- highest MIC observed for colonies generated from FA-CP ([11]; resistance mutants generated at 32X the MIC): 64 µg/mL
- MIC for FA-CP ([11]; strain FA-CP-32X-1, EF-G H457Y): 32 µg/mL
- MIC for FA-CP ([11]; strain FA-CP-32X-2, EF-G H457Y): 64 µg/mL
- MIC for FA-CP ([11]; strain FA-CP-32X-3, EF-G H457Y): 64 µg/mL
- MIC for FA-CP ([11]; strain FA-CP-32X-4, EF-G H457Y): 32 µg/mL
- MIC for FA-CP ([11]; strain FA-CP-32X-5, EF-G H457Y): 64 µg/mL
- MIC for FA-CP ([11]; strain FA-CP-32X-6, EF-G H457Y): 64 µg/mL
- MIC for FA-CP ([11]; strain FA-CP-32X-7, EF-G H457Y): 64 µg/mL
- MIC for FA-CP ([11]; strain FA-CP-32X-8, EF-G H457Y): 64 µg/mL
- MIC for FA-CP ([11]; strain FA-CP-32X-9, EF-G H457Y): 32 µg/mL
- MIC for FA-CP ([11]; strain FA-CP-32X-10, EF-G D434N): 32 µg/mL
- MIC for FA-CP ([11]; strain FA-CP-32X-11, EF-G H457Y): 32 µg/mL
- MIC for FA-CP ([11]; strain FA-CP-32X-12, EF-G D434N): 32 µg/mL
- MIC for FA-CP ([11]; strain FA-CP-32X-13, EF-G H457Y): 64 µg/mL
- MIC for FA-CP ([11]; strain FA-CP-32X-14, EF-G H457Y): 32 µg/mL
- MIC for FA-CP ([11]; strain FA-CP-32X-15, EF-G H457Y): 64 µg/mL
- MIC for FA-CP ([11]; strain FA-CP-32X-16, EF-G F88L): 64 µg/mL
- MIC for FA-CP ([11]; strain FA-CP-32X-17, EF-G F88L): 64 µg/mL
- MIC for FA-CP ([11]; strain FA-CP-32X-18, EF-G H457Y): 64 µg/mL
- MIC for FA-CP ([11]; strain FA-CP-32X-19, EF-G H457Y): 32 µg/mL
- MIC for FA-CP ([11]; strain FA-CP-32X-20, EF-G H457Y): 32 µg/mL
- IC50 ([4]; HFF-1 cells, 72 h): > 50 µM
- improvement in activity against FA-resistant strains relative to FA ([12]; 11 FA-resistant strains): 2–8 fold
- MIC ([12]; FA-resistant strain FA-4X-A, EF-G T385N): 2 µg/mL (≈ 3.68 µM)
- MIC ([12]; FA-resistant strain FA-4X-B, EF-G T385N): 2 µg/mL (≈ 3.68 µM)
- MIC ([12]; FA-resistant strain FA-8X-A, EF-G T385N): 2 µg/mL (≈ 3.68 µM)
- MIC ([12]; FA-resistant strain FA-8X-B, EF-G R464L): 8 µg/mL (≈ 14.7 µM)
- MIC ([12]; FA-resistant strain FA-16X-A, EF-G H457Y): 64 µg/mL (≈ 118 µM)
- MIC ([12]; FA-resistant strain FA-32X-A, EF-G F88L): 128 µg/mL (≈ 236 µM)
- MIC ([12]; FA-resistant strain FA-32X-B, EF-G P406L): 4 µg/mL (≈ 7.37 µM)
- MIC ([12]; FA-resistant strain FA-32X-C, EF-G H457L): 128 µg/mL (≈ 236 µM)
- MIC ([12]; FA-resistant strain FA-32X-D, EF-G T436I): 2 µg/mL (≈ 3.68 µM)
- MIC ([12]; FA-resistant strain FA-32X-E, EF-G H457N): 128 µg/mL (≈ 236 µM)
- MIC ([12]; FA-resistant strain FA-32X-F, EF-G D434N): 32 µg/mL (≈ 59 µM)
- shift in MIC in 50% human serum compared to FA (S. aureus): very similar
- MIC (S. aureus ATCC 29213 [1]; S. aureus ATCC 29213, CLSI): 0.125 µg/mL (≈ 0.23 µM)
- antibacterial activity relative to FA (S. aureus ATCC 29213 [1]): equipotent activity to FA
- activity against clinical isolates of S. aureus [7]: no cross-resistance with vancomycin and retained potent activity
- MIC (E. faecium ATCC 19434; sensitive strain E. faecium ATCC 19434): 2 µg/mL (≈ 3.68 µM)

SMILES: CN[C@H](CC(C)C)C(=O)N[C@H]1C(=O)N[C@@H](CC(N)=O)C(=O)N[C@H]2C(=O)N[C@H]3C(=O)N[C@H](C(=O)N[C@H](C(=O)O)c4cc(O)cc(O)c4-c4cc3ccc4O)[C@H](O)c3ccc(c(Cl)c3)Oc3cc2cc(c3O[C@@H]2O[C@H](CO)[C@@H](O)[C@H](O)[C@H]2O[C@H]2C[C@](C)(N)[C@H](O)[C@H](C)O2)Oc2ccc(cc2Cl)[C@H]1O [vancomycin]
- MIC [3]: 512 µg/mL (≈ 353 µM)

SMILES: CC(=O)OC1CC2(C)C(CC(=O)C3C4(C)CCC(O)C(C)C4CCC32C)C1=C(CCC=C(C)C)C(=O)O (stereo not shown) [compound 10]
- MIC fold worse than FA (S. aureus ATCC 29213 [1]): 4–8 fold

SMILES: CC(=O)O[C@H]1C[C@@]2(C)[C@@H](C[C@@H](O)[C@H]3[C@@]4(C)CC[C@@H](O)[C@@H](C)[C@@H]4CC[C@@]32C)/C1=C(\CCC=C1CCOCC1)C(=O)O [compound 27]
- resistance frequency relative to FA (S. aureus ATCC 29213 [10]): worse resistance frequency relative to FA
- IC50 ([4]; HFF-1 cells, 72 h): > 50 µM
- shift in MIC in 50% human serum compared to FA (S. aureus): very similar
- MIC (S. aureus ATCC 29213 [1]; S. aureus ATCC 29213, CLSI): 0.125 µg/mL (≈ 0.224 µM)
- antibacterial activity relative to FA (S. aureus ATCC 29213 [1]): equipotent activity to FA

SMILES: CC(=O)OC1CC2(C)C(CC(O)C3C4(C)CCC(O)C(C)C4CCC32C)C1=C(CCC=C1CCCCC1)C(=O)O (stereo not shown) [compound 26]
- resistance frequency relative to FA (S. aureus ATCC 29213 [10]): only displayed an improvement at 32X the MIC
- IC50 ([4]; HFF-1 cells, 72 h): > 50 µM
- shift in MIC in 50% human serum compared to FA (S. aureus): very similar
- MIC (S. aureus ATCC 29213 [1]; S. aureus ATCC 29213, CLSI): 0.125 µg/mL (≈ 0.225 µM)
- antibacterial activity relative to FA (S. aureus ATCC 29213 [1]): equipotent activity to FA
